HIV Env fusion = inhibitors of HIV Env-mediated cell fusion; HeLa-JRFL Env/CEM21 cell fusion, luciferase; inhibition, % at 12.3 µM; 1.1% of 360,000 active; AID 651610;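 active = mean replicate inhibition score of at least 50 and every replicate individually at or above 50; inconclusive = only one of the two criteria met; inactive = mean below 50 and not all replicates reaching 50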
Ecoli rRNA inh = inhibitors of bacterial rRNA selective over humanized ribosomes; GFP signal change (wild-type ribosome), % (no concentration beside the values); 1.6% of 350,000 active; E. coli WT GFP vs humanized-ribosome RFP mutants, fluorescence, 24 h; hits give low values; DMSO median 0, no signal -100; AID 720706;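 active = significant combined selectivity score with lowered wild-type GFP, culture density cut under 30%, mutant RFP and density less affected; inactive = any of these conditions unmet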
PvdQ inh = P. aeruginosa PvdQ acylase inhibition; inhibition, % at 10 µM; 0.063% of 340,000 active; purified PvdQ acylase, fluorescence plate reader; AID 488965; in the data active = inhibition above about 30%, passing the limit was not always enough; inconclusive = no clear call, values can overlap the other calls
PDI inh = blocks human protein disulfide isomerase activity; P07237; PDI insulin aggregation turbidity, A650, 90 min; inhibition, % at 10 µM; 0.052% of 350,000 active;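 active = mean inhibition across replicates of 30% or more, whatever share of single replicates reach that level; inconclusive = mean inhibition below 30% while every single replicate reaches 30%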
Target sequence (P07237 whole entry, looked up): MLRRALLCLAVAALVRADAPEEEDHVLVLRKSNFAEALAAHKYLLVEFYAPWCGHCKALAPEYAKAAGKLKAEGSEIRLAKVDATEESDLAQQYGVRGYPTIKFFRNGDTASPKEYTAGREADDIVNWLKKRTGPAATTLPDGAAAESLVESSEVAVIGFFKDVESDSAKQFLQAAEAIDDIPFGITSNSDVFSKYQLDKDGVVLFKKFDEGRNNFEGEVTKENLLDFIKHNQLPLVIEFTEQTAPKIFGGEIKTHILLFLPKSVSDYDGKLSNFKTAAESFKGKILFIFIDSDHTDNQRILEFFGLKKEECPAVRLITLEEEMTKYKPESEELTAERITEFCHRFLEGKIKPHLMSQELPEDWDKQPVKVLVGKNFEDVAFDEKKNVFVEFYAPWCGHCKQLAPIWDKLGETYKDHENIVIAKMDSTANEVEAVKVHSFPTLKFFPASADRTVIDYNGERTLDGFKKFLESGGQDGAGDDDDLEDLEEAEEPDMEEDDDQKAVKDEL
ERp5 inh = ERp5 (human) disulfide isomerase inhibition. AID 651711. inhibition, % at 9.99 µM. 0.05% of 350,000 active. ERp5 insulin aggregation, absorbance 650 nm, 90 min;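 active = mean replicate inhibition above about 25%, with every replicate also reaching it, limit read from the data, passing the limit was not always enough; inconclusive = only one of those two criteria met; inactive = neither criterion met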
FN deposit inh = fibronectin deposition inhibition; AH1F fibroblasts, Alexa488-fibronectin deposition fluorescence, overnight; inhibition, % at 12.6 µM; AID 743247; 0.086% of 350,000 active;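 active = mean inhibition across replicates of 30% or more, regardless of how many single replicates reach that level; inconclusive = mean under 30% yet at least half of replicates reach 30%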
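Material – AH1F fibroblast monolayer, labelled fibronectin deposition · Reagent – labelled fibronectin 24 nM · Timing – 1 h adhesion, overnight exposure · Measured by – fluorescence at 485 nm excitation, 525 nm emission · Read-out – inhibition of fibronectin deposition signal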
Large screens that a line does not name were inactive; ! = not confirmed by another sample; [ ] = dose if it differs, or a comment. Rows were chosen to be rich in hits. Some 2.2% of all compounds tested hit in one or more screens of this group.

CC(=O)c1c(C)[nH]c(C(=O)OCC(=O)N2CCc3ccccc3C2)c1C	Ecoli rRNA inh -22 (no result: HIV Env fusion)
COc1cc(OC)c(C(=O)NCC(c2cccs2)N(C)C)cc1OC (configuration not stated)	none (no result: HIV Env fusion, Ecoli rRNA inh, ERp5 inh, FN deposit inh)
COc1ccc(S(=O)(=O)N(C)C[C@@H]2OCCCC[C@@H](C)Oc3ccc(NC(=O)Nc4ccccc4)cc3C(=O)N([C@H](C)CO)C[C@H]2C)cc1	HIV Env fusion 76[16.7 µM] (no result: PvdQ inh, PDI inh, ERp5 inh)
O=C(CSc1nc2ccccc2c(=O)n1Cc1ccco1)c1ccc(F)cc1	HIV Env fusion 58.4 (no result: Ecoli rRNA inh, ERp5 inh)
Cc1cc(NC(=O)COC(=O)c2ccccc2S(=O)(=O)N(C)c2ccccc2)no1	Ecoli rRNA inh -33 (no result: FN deposit inh)
C[C@@H]1CN([C@H](C)CO)S(=O)(=O)c2ccc(C#Cc3ccccc3)cc2O[C@H]1CN(C)C(=O)c1ccccn1	none (no result: PvdQ inh, PDI inh)
CCCc1cc(C(=O)NCCc2ccccc2)no1	none (no result: PDI inh)
Cc1cccc(OCCNc2cc(N3CCN(C)CC3)ccc2[N+](=O)[O-])c1	none (no result: HIV Env fusion, Ecoli rRNA inh, ERp5 inh, FN deposit inh)
COc1ccc(OC)c(-c2nnc3n2N=C(c2ccc(OC)c(OC4CCOC4)c2)CS3)c1 (configuration not stated)	Ecoli rRNA inh -28
CCN(CC)CC#CCC(C)(c1ccccc1)c1ccccc1	HIV Env fusion 65 (no result: Ecoli rRNA inh, ERp5 inh)
CNC[C@H]1Oc2ccc(NC(=O)NC(C)C)cc2CC(=O)N(C)C[C@@H]1C	none (no result: HIV Env fusion, PvdQ inh, PDI inh, ERp5 inh)
COc1ccccc1CN1[C@@H](CO)[C@@H]2c3ccccc3N(C(=O)C3CCCCC3)C[C@@H]21	none (no result: HIV Env fusion, PvdQ inh, PDI inh, FN deposit inh)
CC(C)(C)OC(=O)NOCC(=O)N(CC(=O)c1ccccc1)Cc1ccccc1	none
CC(C)NC(=O)N1Cc2cc(C(=O)NC3CCCCC3)nc(-c3cccc(-c4cccnc4)c3)c2[C@@H]1CCO	Ecoli rRNA inh -40! (no result: PvdQ inh, PDI inh)
COc1ccc(NC(=O)N(C)C[C@@H]2Oc3c(NC(=O)c4ccc(-c5nccs5)cc4)cccc3C(=O)N([C@@H](C)CO)C[C@@H]2C)cc1	none (no result: PvdQ inh, PDI inh, FN deposit inh)
Clc1ccc2c(c1)C1CC2CCN1Cc1ccccc1 (configuration not stated)	none
CCN(CC)c1ccc(C(=O)N/N=C/c2ccccc2OC(F)F)cc1	FN deposit inh 41 (no result: Ecoli rRNA inh)
CO[C@@H]1CN(C)C(=O)c2ccc(NC(=O)Nc3ccccc3Cl)cc2OC[C@@H](C)N(S(=O)(=O)CC(F)(F)F)C[C@H]1C	none (no result: HIV Env fusion, PvdQ inh, PDI inh)
COc1ccc2c(CC(=O)Nc3ccccc3OC)coc2c1	none (no result: FN deposit inh)
CN(Cc1ccccc1C#N)S(=O)(=O)c1cccs1	none
CN(C)CC(=O)N1[C@H](CO)[C@@H](c2ccccc2)C12CN(C(=O)c1cccc(F)c1)C2	none (no result: HIV Env fusion, PvdQ inh, PDI inh, FN deposit inh)
CCCNC(=O)[C@H]1[C@H](CO)[C@H]2Cn3c(ccc(-c4ccccc4F)c3=O)[C@H]2N1C(=O)CC	none (no result: HIV Env fusion, PvdQ inh, PDI inh, FN deposit inh)
O=C(/C=C/c1ccccc1)Nc1cccnc1Oc1ccccc1F	Ecoli rRNA inh -16
C[C@H](C(=O)N(C)C[C@@H]1OCc2ccccc2-c2ccccc2C(=O)N([C@@H](C)CO)C[C@@H]1C)c1ccccc1	HIV Env fusion 57.8[16.7 µM] (no result: PvdQ inh, PDI inh)
COc1ccc2c(c1)c([C@@H]1[C@H](C)[C@H]3CCCC[C@H]3CN1S(=O)(=O)c1ccc(C)cc1)cn2C	none
N#Cc1c(NC(=O)CSc2ncc(-c3ccccc3)n2CC2CCCO2)sc2c1CCCC2 (configuration not stated)	HIV Env fusion 68 (no result: Ecoli rRNA inh, ERp5 inh)
CC(C)CC(COCc1cccc(Cl)c1)N1CCN(C(=O)c2cccc(C(F)(F)F)c2)CCC1=O (configuration not stated)	HIV Env fusion 76.4
N#Cc1ccc(-c2ccc3c(c2)[C@H]2[C@H](CCN2S(=O)(=O)c2cccc(F)c2)[C@@H](CO)N3)cc1	none (no result: HIV Env fusion, PvdQ inh, PDI inh)
C[C@@H]1CN([C@H](C)CO)C(=O)c2cc(-c3cccc(C(=O)N(C)C)c3)cnc2O[C@H]1CN(C)S(=O)(=O)c1ccccc1	none (no result: PvdQ inh, PDI inh)
COc1cccc(-c2ccc3n(c2=O)C[C@H]2[C@H](CO)[C@@H](C(=O)N(C)C)[C@@H]3N2Cc2cncnc2)c1	none (no result: HIV Env fusion, PvdQ inh, PDI inh, FN deposit inh)
C=CCn1c(SCc2c(C)noc2C)nc2sc(C)c(C)c2c1=O	HIV Env fusion 67.8 (no result: Ecoli rRNA inh, ERp5 inh)
N#Cc1ccc(C(=O)N2CCC3CC2c2cc(-c4ccccc4)ccc23)cc1 (configuration not stated)	none (no result: HIV Env fusion)
Cc1noc(C)c1NC(=O)N[C@H]1CC[C@H](CC(=O)N2CCN(C)CC2)O[C@@H]1CO	none (no result: HIV Env fusion, PvdQ inh, PDI inh)
CCNC(=O)/C=C1\NC(C)(C)Cc2c1ccc1ccccc21	none (no result: HIV Env fusion, FN deposit inh)
COc1ccc([C@@H]2[C@@H]3C(=O)N(C(C)(C)C)C(=O)[C@@H]3[C@]3(CC(C)C)C(=O)N(c4ccc(C(F)(F)F)cc4)C(=O)N23)cc1	HIV Env fusion 108.7
CC(C)C[C@@H](COCc1cccc(C(F)(F)F)c1)N1CCN(C(=O)c2ccc(C(F)(F)F)cc2)CCC1=O	HIV Env fusion 62.1 (no result: PvdQ inh, PDI inh)
N#Cc1nccnc1S(=O)(=O)c1cccs1	FN deposit inh 40 (no result: PvdQ inh, PDI inh)
C/C(=N/Nc1ccc(C(=O)O)cc1)c1ccc2c(c1)Nc1ccccc1S2	none
CCOc1c(Cl)cc(CNC(C)(C)CC(C)(C)C)cc1OC	PDI inh 35 (no result: Ecoli rRNA inh, ERp5 inh)
COc1ccc(C[C@@H]2CCc3cnnn3COCCNC2=O)cc1	none (no result: HIV Env fusion, PvdQ inh, PDI inh, ERp5 inh)
CCCn1nc(NS(=O)(=O)c2ccccc2[N+](=O)[O-])c2cc3ccccc3nc21	Ecoli rRNA inh -21
CN(C[C@H](Cc1ccccc1)N(C[C@@H](CC1CCCCC1)N(CCc1ccccc1)N=O)N=O)N=O	HIV Env fusion 56
CC(C)NC(=O)Nc1ccc2c(c1)C(=O)N([C@@H](C)CO)C[C@@H](C)[C@@H](CN(C)Cc1ccc(C(F)(F)F)cc1)OCCCC[C@@H](C)O2	HIV Env fusion 70.3[16.7 µM] (no result: PvdQ inh, PDI inh)
O=C(Nc1ccc(Cl)c(C(F)(F)F)c1)[C@@H]1CC=C[C@@H]2CCN(Cc3ccccc3)C(=O)[C@@H]21	HIV Env fusion 64
CCc1ccc(NS(=O)(=O)c2ccc3[nH]cc(C(=O)N(C)Cc4ccco4)c(=O)c3c2)cc1	Ecoli rRNA inh -25 (no result: HIV Env fusion, FN deposit inh)
COC(=O)CN(C(=S)Nc1ccc(F)cc1)C1CC(=O)N(c2ccc(OC)cc2)C1=O (configuration not stated)	HIV Env fusion 71 (no result: Ecoli rRNA inh, ERp5 inh, FN deposit inh)
COc1ccc(-c2cnc3c(c2)C(=O)N([C@H](C)CO)C[C@H](C)[C@@H](CN(C)C(=O)Cc2cccnc2)O3)cc1	none (no result: PvdQ inh, PDI inh, FN deposit inh)
CCCc1ccc(OCc2ccc(C(=O)OC)o2)c(OC)c1	Ecoli rRNA inh -19 (no result: HIV Env fusion, FN deposit inh)
Cc1noc(C)c1S(=O)(=O)Nc1ccc2c(c1)C(=O)N([C@H](C)CO)C[C@@H](C)[C@@H](CN(C)C(=O)NC1CCCCC1)OCCCC[C@@H](C)O2	none (no result: PvdQ inh, PDI inh, FN deposit inh)
C[C@@H]1CCCCO[C@H](CN(C)C(=O)c2ccccc2)[C@@H](C)CN([C@H](C)CO)C(=O)c2cc(NC(=O)CCC(F)(F)F)ccc2O1	none (no result: PvdQ inh, PDI inh)
C[C@@H]1CN([C@@H](C)CO)C(=O)c2cccc(NS(=O)(=O)c3ccc(Cl)cc3)c2O[C@@H]1CN(C)Cc1ccncc1	none (no result: HIV Env fusion, PvdQ inh, PDI inh, FN deposit inh)
CCCc1c(C(=O)NNc2ccccc2OC)cnn1-c1ccccc1	Ecoli rRNA inh -23
